Assay results reported in ChEMBL document CHEMBL5331111, “Synthetic Biology Facilitates Semisynthetic Development of Type V Glycopeptide Antibiotics Targeting Vancomycin-Resistant Enterococcus” (J Med Chem, 2023).
≈ marks a conversion by molar mass, not a printed value.

Tests used:
[1] = system: Mycobacteroides abscessus; experiment: Antimycobacterial activity against Mycobacterium abscessus ATCC 19977 assessed as inhibition of bacterial growth measured after 2 days by resazurin dye based analysis; assay type: functional; settings: ATCC 19977, 48 h, time 2 day
Summary of the method: (§1)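 Cultured in 7H9 with 0.2% glycerol, 10% OADC and 0.05% Tween-80. Inoculum diluted to ~5 × 10^5 CFU/mL and confirmed at 3–8 × 10^5 by plating on 7H10 agar. Growth read at 2 days, then 30 μg/mL resazurin added for one more day. Values averaged from at least two experiments.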

[2] = Antimycobacterial activity against Mycobacterium avium subsp. avium ATCC 25291 assessed as inhibition of bacterial growth measured after 7 days by resazurin dye based analysis; assay type: functional; settings: ATCC 25291, 168 h, time 7 day
Summary of the method: (§2)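 Strains grown in 7H9 broth with 0.2% glycerol, 10% OADC and 0.05% Tween-80. Inoculum was about 5 × 10^5 CFU/mL, checked by plating on 7H10/OADC agar to be 3–8 × 10^5. Read at 2 days for M. smegmatis and 7 days for M. tuberculosis H37Ra, M. bovis and M. avium. Resazurin 30 μg/mL was then added for one further day. Values are averages of at least two experiments.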

[3] = system: Mycolicibacterium smegmatis; experiment: Antimycobacterial activity against Mycobacterium smegmatis MC2 155 assessed as inhibition of bacterial growth measured after 2 days by resazurin dye based analysis; assay type: functional; settings: MC2 155, 48 h, time 2 day; summary of the method: as §2
[4] = system: Mycolicibacterium fortuitum; experiment: Antimycobacterial activity against Mycobacterium fortuitum ATCC 6891 assessed as inhibition of bacterial growth measured after 2 days by resazurin dye based analysis; assay type: functional; settings: ATCC 6891, 48 h, time 2 day; summary of the method: as §1
[5] = system: Mycobacterium tuberculosis; experiment: Antimycobacterial activity against Mycobacterium tuberculosis H37Ra assessed as inhibition of bacterial growth measured after 7 days by resazurin dye based analysis; assay type: functional; settings: 168 h, time 7 day; summary of the method: as §2
[6] = Cytotoxicity against HEK293 cells assessed as inhibition of cell growth incubated for 48 hrs by Cell-Titer Glo reagent based analysis; assay type: toxicity; settings: human
Summary of the method: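 HEK293 cells seeded at 7500 cells/well in DMEM with 10% FBS, 2 mM glutamine and pen/strep, and left 18 h at 37 °C under 5% CO2. Compound then added at 1% final DMSO and incubated 48 h. Viability read by CellTiter-Glo luminescence and normalized to DMSO-only wells. Curves fitted by 4PL constrained to 0–1.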

[7] = Hemolytic activity in human RBC incubated for 1 hr by absorbance based analysis; assay type: toxicity, cell-based, Erythrocyte; settings: red blood cells (erythrocytes)
Summary of the method: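 Human K2-EDTA blood RBCs washed twice in 150 mM NaCl, resuspended in PBS pH 7.4, then diluted 1:50. Incubated with compound at 1% final DMSO for 1 h at 37 °C and pelleted at 500g for 5 min. Supernatant absorbance read at 540 nm. Controls were DMSO-only and a Triton X-100 dilution series (20% to 0.02%).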

Staphylococcus aureus = experiment: Antibacterial activity against Staphylococcus aureus ATCC 33591 assessed as reduction in bacterial growth by Mueller-Hinton broth based assay; assay type: functional
Summary of the method: (§3)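 Broth MIC by standard procedure in Mueller-Hinton broth, for both B. subtilis 168 and S. aureus ATCC 33591.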

Enterococcus faecium [8] = experiment: Antibacterial activity against vancomycin-resistant Enterococcus faecium ATCC 700221 assessed as inhibition of bacterial growth by Mueller-Hinton broth based assay; assay type: functional
Enterococcus faecalis = experiment: Antibacterial activity against vancomycin-resistant Enterococcus faecalis ATCC 51299 assessed as inhibition of bacterial growth by Mueller-Hinton broth based assay; assay type: functional
Bacillus subtilis = experiment: Antibacterial activity against Bacillus subtilis 168 assessed as reduction in bacterial growth by Mueller-Hinton broth based assay; assay type: functional; summary of the method: as §3
Enterococcus faecium [9] = experiment: Antibacterial activity against Enterococcus faecium WCC 0586 assessed as inhibition of bacterial growth by Mueller-Hinton broth based assay; assay type: functional
Enterococcus faecium [10] = experiment: Antibacterial activity against Enterococcus faecium WCC 0558 assessed as inhibition of bacterial growth by Mueller-Hinton broth based assay; assay type: functional
Enterococcus faecium [11] = experiment: Antibacterial activity against Enterococcus faecium WCC 0499 assessed as inhibition of bacterial growth by Mueller-Hinton broth based assay; assay type: functional
Enterococcus faecium [12] = experiment: Antibacterial activity against Enterococcus faecium WCC 0528 assessed as inhibition of bacterial growth by Mueller-Hinton broth based assay; assay type: functional
Enterococcus faecium [13] = experiment: Antibacterial activity against Enterococcus faecium WCC 0553 assessed as inhibition of bacterial growth by Mueller-Hinton broth based assay; assay type: functional
Enterococcus faecium [14] = experiment: Antibacterial activity against Enterococcus faecium WCC 0500 assessed as inhibition of bacterial growth by Mueller-Hinton broth based assay; assay type: functional
Enterococcus faecium [15] = experiment: Antibacterial activity against Enterococcus faecium WCC 0491 assessed as inhibition of bacterial growth by Mueller-Hinton broth based assay; assay type: functional
Enterococcus faecium [16] = experiment: Antibacterial activity against wild type Enterococcus faecium ATCC 19434 assessed as inhibition of bacterial growth by Mueller-Hinton broth based assay; assay type: functional
Enterococcus faecium [17] = experiment: Antibacterial activity against Enterococcus faecium WCC 0537 assessed as inhibition of bacterial growth by Mueller-Hinton broth based assay; assay type: functional
Enterococcus faecium [18] = experiment: Antibacterial activity against Enterococcus faecium WCC 0495 assessed as inhibition of bacterial growth by Mueller-Hinton broth based assay; assay type: functional
Enterococcus faecium [19] = experiment: Antibacterial activity against Enterococcus faecium WCC 0534 assessed as inhibition of bacterial growth by Mueller-Hinton broth based assay; assay type: functional
Enterococcus faecium [20] = experiment: Antibacterial activity against Enterococcus faecium WCC 0587 assessed as inhibition of bacterial growth by Mueller-Hinton broth based assay; assay type: functional
Enterococcus faecium [21] = experiment: Antibacterial activity against Enterococcus faecium WCC 0502 assessed as inhibition of bacterial growth by Mueller-Hinton broth based assay; assay type: functional
Enterococcus faecium [22] = experiment: Antibacterial activity against Enterococcus faecium WCC 0492 assessed as inhibition of bacterial growth by Mueller-Hinton broth based assay; assay type: functional
Enterococcus faecium [23] = experiment: Antibacterial activity against Enterococcus faecium WCC 0506 assessed as inhibition of bacterial growth by Mueller-Hinton broth based assay; assay type: functional
Enterococcus faecium [24] = experiment: Antibacterial activity against Enterococcus faecium WCC 0545 assessed as inhibition of bacterial growth by Mueller-Hinton broth based assay; assay type: functional
Enterococcus faecium [25] = experiment: Antibacterial activity against Enterococcus faecium WCC 0533 assessed as inhibition of bacterial growth by Mueller-Hinton broth based assay; assay type: functional
Enterococcus faecium [26] = experiment: Antibacterial activity against Enterococcus faecium WCC 0498 assessed as inhibition of bacterial growth by Mueller-Hinton broth based assay; assay type: functional
Enterococcus faecium [27] = experiment: Antibacterial activity against Enterococcus faecium WCC 0516 assessed as inhibition of bacterial growth by Mueller-Hinton broth based assay; assay type: functional
Enterococcus gallinarum = experiment: Antibacterial activity against vancomycin-resistant Enterococcus gallinarum ATCC 49573 assessed as inhibition of bacterial growth by Mueller-Hinton broth based assay; assay type: functional
Enterococcus faecium [28] = experiment: Antibacterial activity against vancomycin-resistant Enterococcus faecium WCC 0541 assessed as inhibition of bacterial growth by Mueller-Hinton broth based assay; assay type: functional
Enterococcus faecium [29] = experiment: Antibacterial activity against Enterococcus faecium WCC 0524 assessed as inhibition of bacterial growth by Mueller-Hinton broth based assay; assay type: functional

NNC(=O)c1ccncc1 [ISONIAZID]
MIC [1]: > 128 mg/L
MIC [2]: > 128 mg/L
MIC [3]: 4 mg/L (≈ 29.2 µM)
MIC [4]: 4 mg/L (≈ 29.2 µM)
MIC [5]: 0.063 mg/L (≈ 0.459 µM)

CN1C(=O)[C@@H]2NC(=O)[C@@H]3NC(=O)[C@@H](c4ccc(O)cc4)NC(=O)[C@H](NC(=O)C(NC(=O)CCCCCN)c4ccc(O)cc4)Cc4c[nH]c5cc(ccc45)-c4cc3cc(c4O)Oc3ccc(cc3)C[C@H]1C(=O)N[C@@H](C(=O)O)c1ccc(O)c(c1)Oc1ccc2cc1 (stereo not given in full)
IC50 at 48 h [6]: > 256 mg/L
IC50 at 1 h [7]: > 256 mg/L
MIC (Staphylococcus aureus): 8 mg/L (≈ 6.48 µM)

CN1C(=O)[C@@H]2NC(=O)[C@@H]3NC(=O)[C@@H](c4ccc(O)cc4)NC(=O)[C@H](NC(=O)Cc4ccc(O)cc4)Cc4c[nH]c5cc(ccc45)-c4cc3cc(c4O)Oc3ccc(cc3)C[C@H]1C(=O)N[C@@H](C(=O)NCCC[N+](C)(C)C)c1ccc(O)c(c1)Oc1ccc2cc1
MIC (Enterococcus faecium [8]): 4 mg/L
MIC [3]: 0.5 mg/L
MIC (Enterococcus faecalis): 16 mg/L
IC50 at 48 h [6]: > 256 mg/L
IC50 at 1 h [7]: > 256 mg/L
MIC (Staphylococcus aureus): > 128 mg/L
MIC (Bacillus subtilis): 4 mg/L

CN1C(=O)[C@@H]2NC(=O)[C@@H]3NC(=O)[C@@H](c4ccc(O)cc4)NC(=O)[C@H](NC(=O)C(N)c4ccc(O)cc4)Cc4c[nH]c5cc(ccc45)-c4cc3cc(c4O)Oc3ccc(cc3)C[C@H]1C(=O)N[C@@H](C(=O)O)c1ccc(O)c(c1)Oc1ccc2cc1 (stereo not given in full)
MIC (Enterococcus faecium [9]): 8 mg/L (≈ 7.14 µM)
MIC (Enterococcus faecium [10]): 8 mg/L (≈ 7.14 µM)
MIC (Enterococcus faecium [11]): 8 mg/L (≈ 7.14 µM)
MIC (Enterococcus faecium [12]): 8 mg/L (≈ 7.14 µM)
MIC (Enterococcus faecium [8]): 8 mg/L (≈ 7.14 µM)
MIC (Enterococcus faecium [13]): 8 mg/L (≈ 7.14 µM)
MIC (Enterococcus faecium [14]): 8 mg/L (≈ 7.14 µM)
MIC (Enterococcus faecium [15]): 4 mg/L (≈ 3.57 µM)
MIC [3]: 8 mg/L (≈ 7.14 µM)
MIC (Enterococcus faecalis): 8 mg/L (≈ 7.14 µM)
MIC (Enterococcus faecium [16]): 8 mg/L (≈ 7.14 µM)
MIC (Enterococcus faecium [17]): 8 mg/L (≈ 7.14 µM)
MIC (Enterococcus faecium [18]): 8 mg/L (≈ 7.14 µM)
MIC (Enterococcus faecium [19]): 4 mg/L (≈ 3.57 µM)
MIC (Enterococcus faecium [20]): 8 mg/L (≈ 7.14 µM)
MIC [4]: 8 mg/L (≈ 7.14 µM)
MIC (Enterococcus faecium [21]): 4 mg/L (≈ 3.57 µM)
MIC (Enterococcus faecium [22]): 8 mg/L (≈ 7.14 µM)
MIC (Enterococcus faecium [23]): 4 mg/L (≈ 3.57 µM)
MIC (Enterococcus faecium [24]): 8 mg/L (≈ 7.14 µM)
MIC (Enterococcus faecium [25]): 8 mg/L (≈ 7.14 µM)
MIC (Enterococcus faecium [26]): 8 mg/L (≈ 7.14 µM)
MIC (Enterococcus faecium [27]): 8 mg/L (≈ 7.14 µM)
MIC (Enterococcus gallinarum): 8 mg/L (≈ 7.14 µM)
MIC (Enterococcus faecium [28]): 8 mg/L (≈ 7.14 µM)
MIC (Enterococcus faecium [29]): 4 mg/L (≈ 3.57 µM)
MIC (Staphylococcus aureus): 8 mg/L (≈ 7.14 µM)

CN1C(=O)[C@@H]2NC(=O)[C@@H]3NC(=O)[C@@H](c4ccc(O)cc4)NC(=O)[C@H](NC(=O)C(N)c4ccc(O)cc4)Cc4c[nH]c5cc(ccc45)-c4cc3cc(c4O)Oc3ccc(cc3)C[C@H]1C(=O)N[C@@H](C(=O)NCCCN)c1ccc(O)c(c1)Oc1ccc2cc1 (stereo not given in full)
MIC (Enterococcus faecium [8]): 1 mg/L (≈ 0.849 µM)
MIC (Enterococcus faecalis): 4 mg/L (≈ 3.4 µM)
IC50 at 48 h [6]: > 256 mg/L
IC50 at 1 h [7]: > 256 mg/L

CCCCCCNC(C(=O)N[C@@H]1Cc2c[nH]c3cc(ccc23)-c2cc3cc(c2O)Oc2ccc(cc2)C[C@H]2C(=O)N[C@@H](C(=O)O)c4ccc(O)c(c4)Oc4ccc(cc4)[C@@H](NC(=O)[C@@H]3NC(=O)[C@@H](c3ccc(O)cc3)NC1=O)C(=O)N2C)c1ccc(O)cc1 (stereo not given in full)
MIC (Enterococcus faecium [8]): 4 mg/L (≈ 3.32 µM)
MIC (Enterococcus faecalis): 4 mg/L (≈ 3.32 µM)
IC50 at 48 h [6]: > 256 mg/L
IC50 at 1 h [7]: > 256 mg/L
